Assay results published in ChEMBL document CHEMBL1125603, “2-Chloro-1-(2,4-dichlorophenyl)-3-(1H-imidazol-1-yl)-2-phenylpropan-1-one hydrochloride, a novel, nonmutagenic antibacterial with specific activity against anaerobic bacteria” (1991).
Converted amounts (≈) assume the structure as drawn.

Key:
Assay type in all cases: functional
[1] = system: Clostridium perfringens; experiment: Minimum inhibitory concentration against Clostridium perfringens (NCTC 523)(in vitro)
Outline: (§1)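 Broth microdilution MIC in 96-well plates. Drugs dissolved in 20% polyethylene glycol 200/water (stock 200 μg/mL), then serially diluted 2-fold in the wells to final concentrations of 0.8–100 μg/mL. Final inoculum 10⁸ organisms/mL. Plates incubated 48 h at 37 °C in an anaerobic chamber before the MIC was read.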

[2] = system: Cutibacterium acnes; experiment: Minimum inhibitory concentration against Propionibacterium acnes(NCTC 7337)(in vitro)
Outline: (§2)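 Broth microdilution: drug stock of 200 μg/mL in 20% polyethylene glycol 200/water, serially diluted 2-fold in the wells to final concentrations of 0.8–100 μg/mL. Final inoculum was 10⁸ organisms/mL. Plates were held at 37 °C for 48 h, in an anaerobic chamber for anaerobes or a conventional incubator for aerobes. MIC was then read.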

[3] = system: Streptococcus pyogenes; experiment: Minimum inhibitory concentration against Streptococcus pyogenes(ATCC 19615)(in vitro); outline: as §2
[4] = system: Bacteroides fragilis; experiment: Minimum inhibitory concentration against Bacteroides fragilis(NCTC 10581)(in vitro); outline: as §2
[5] = system: Staphylococcus aureus; experiment: Minimum inhibitory concentration against Staphylococcus aureus(ATCC 25923)(in vitro); outline: as §2
[6] = system: Pseudomonas aeruginosa; experiment: Minimum inhibitory concentration against Pseudomonas aeruginosa (ATCC 27853)(in vitro); outline: as §2
[7] = system: Cutibacterium acnes; experiment: Minimum inhibitory concentration against Propionibacterium acnes(NCTC 737)(in vitro); outline: as §2
[8] = system: Bacteroides fragilis; experiment: Minimum inhibitory concentration against Bacteroides fragilis(NCTC 9344)(in vitro); outline: as §2
[9] = system: Proteus vulgaris; experiment: Minimum inhibitory concentration against Proteus vulgaris(ATCC 13315)(in vitro); outline: as §2
[10] = system: Clostridium perfringens; experiment: Minimum inhibitory concentration against Clostridium perfringens (NCTC 8237)(in vitro); outline: as §1
[11] = system: Escherichia coli; experiment: Minimum inhibitory concentration against Escherichia coli(ATCC 25922)(in vitro); outline: as §2
[12] = system: Fusobacterium necrophorum; experiment: Minimum inhibitory concentration against Fusobacterium necrophorum (ATCC 11295)(in vitro); outline: as §2
[13] = system: Bacteroides fragilis; experiment: Minimum inhibitory concentration against Bacteroides fragilis (WSI)(in vitro); outline: as §2
[14] = system: Bacteroides fragilis; experiment: Minimum inhibitory concentration against Bacteroides fragilis (MZ-R)(in vitro); outline: as §2
[15] = system: Finegoldia magna; experiment: Minimum inhibitory concentration against Peptococcus magnus(in vitro); outline: as §2
[16] = system: Klebsiella pneumoniae; experiment: Minimum inhibitory concentration against Klebsiella pneumoniae (ATCC 13883)(in vitro); outline: as §2
[17] = system: Peptostreptococcus anaerobius; experiment: Minimum inhibitory concentration against Peptostreptococcus anaerobius(in vitro); outline: as §2
[18] = system: Bacteroides fragilis; experiment: Minimum inhibitory concentration against Bacteroides fragilis(NCTC 9343)(in vitro); outline: as §2
[19] = system: Anaerococcus prevotii; experiment: Minimum inhibitory concentration against Peptococcus prevotti(in vitro); outline: as §2

Q: Which results are given for O=C(c1ccc(Cl)cc1Cl)C(Cn1ccnc1)c1ccccc1 (stereo unspecified)?
A: MIC [1]: < 0.8 µg/mL; MIC [2]: < 0.8 µg/mL; MIC [3]: < 0.8 µg/mL; MIC [4]: < 0.8 µg/mL; MIC [5]: < 0.8 µg/mL; MIC [6]: > 100 µg/mL; MIC [7]: < 0.8 µg/mL; MIC [8]: < 0.8 µg/mL; MIC [9]: 6.2 µg/mL (≈ 18 µM); MIC [10]: < 0.8 µg/mL; MIC [11]: > 100 µg/mL; MIC [12]: < 0.8 µg/mL; MIC [13]: < 0.8 µg/mL; MIC [14]: < 0.8 µg/mL; MIC [15]: < 0.8 µg/mL; MIC [16]: > 100 µg/mL; MIC [17]: < 0.8 µg/mL; MIC [18]: < 0.8 µg/mL; MIC [19]: < 0.8 µg/mL

Q: Which results are given for Cc1ncc([N+](=O)[O-])n1CCO [METRONIDAZOLE]?
A: MIC [1]: < 0.8 µg/mL; MIC [2]: > 100 µg/mL; MIC [4]: < 0.8 µg/mL; MIC [7]: > 100 µg/mL; MIC [8]: < 0.8 µg/mL; MIC [10]: < 0.8 µg/mL; MIC [12]: < 0.8 µg/mL; MIC [13]: 1.5 µg/mL (≈ 8.76 µM); MIC [14]: 6.2 µg/mL (≈ 36.2 µM); MIC [15]: < 0.8 µg/mL; MIC [17]: < 0.8 µg/mL; MIC [18]: < 0.8 µg/mL; MIC [19]: 1.5 µg/mL (≈ 8.76 µM)

Q: What does the source list for O=C(c1ccc(Cl)cc1Cl)C(Cl)(Cn1ccnc1)c1ccccc1 (stereo unspecified)?
A: MIC [1]: < 0.8 µg/mL; MIC [2]: < 0.8 µg/mL; MIC [3]: 1.5 µg/mL (≈ 3.95 µM); MIC [4]: < 0.8 µg/mL; MIC [5]: 25 µg/mL (≈ 65.8 µM); MIC [6]: > 100 µg/mL; MIC [7]: < 0.8 µg/mL; MIC [8]: < 0.8 µg/mL; MIC [9]: > 100 µg/mL; MIC [10]: < 0.8 µg/mL; MIC [11]: > 100 µg/mL; MIC [12]: < 0.8 µg/mL; MIC [13]: < 0.8 µg/mL; MIC [14]: < 0.8 µg/mL; MIC [15]: < 0.8 µg/mL; MIC [16]: > 100 µg/mL; MIC [17]: < 0.8 µg/mL; MIC [18]: < 0.8 µg/mL; MIC [19]: < 0.8 µg/mL

Q: How did the MIC [1] turn out when O=C(c1ccc(Cl)cc1Cl)C(O)(Cn1ccnc1)c1ccccc1 (stereo unspecified) was run?
A: The MIC was 12.5 µg/mL (≈ 34.6 µM).

Q: What about the MIC [2] of the same compound?
A: Its MIC is 50 µg/mL (≈ 138 µM).

Q: What about the MIC [4] of the same compound?
A: Its MIC is 50 µg/mL (≈ 138 µM).

Q: What about the MIC [5] of the same compound?
A: The MIC was 25 µg/mL (≈ 69.2 µM).

Q: What about the MIC [7] of the same compound?
A: The MIC was 100 µg/mL (≈ 277 µM).

Q: What about the MIC [8] of the same compound?
A: The MIC was over 100 µg/mL.

Q: What about the MIC [9] of the same compound?
A: Its MIC is over 100 µg/mL.

Q: What about the MIC [10] of the same compound?
A: The MIC was 25 µg/mL (≈ 69.2 µM).

Q: What about the MIC [11] of the same compound?
A: Its MIC is over 100 µg/mL.

Q: And the MIC [12]?
A: The MIC was over 100 µg/mL.

Q: What about the MIC [13] of the same compound?
A: Its MIC is over 100 µg/mL.

Q: What about the MIC [14] of the same compound?
A: The MIC was over 100 µg/mL.

Q: And the MIC [15]?
A: Its MIC is over 100 µg/mL.

Q: And the MIC [16]?
A: The MIC was over 100 µg/mL.

Q: What about the MIC [17] of the same compound?
A: The MIC was 50 µg/mL (≈ 138 µM).

Q: And the MIC [18]?
A: The MIC was over 100 µg/mL.

Q: What about the MIC [19] of the same compound?
A: Its MIC is 12.5 µg/mL (≈ 34.6 µM).

Q: Which MIC [1] does the source give for C=C(C(=O)c1ccc(Cl)cc1Cl)c1ccccc1 here?
A: Its MIC is under 0.8 µg/mL.

Q: And the MIC [2]?
A: Its MIC is under 0.8 µg/mL.

Q: And the MIC [3]?
A: Its MIC is under 0.8 µg/mL.

Q: What about the MIC [4] of the same compound?
A: Its MIC is under 0.8 µg/mL.

Q: And the MIC [5]?
A: The MIC was under 0.8 µg/mL.

Q: And the MIC [6]?
A: The MIC was over 100 µg/mL.

Q: What about the MIC [7] of the same compound?
A: The MIC was under 0.8 µg/mL.

Q: What about the MIC [8] of the same compound?
A: The MIC was under 0.8 µg/mL.

Q: What about the MIC [9] of the same compound?
A: The MIC was 6.2 µg/mL (≈ 22.4 µM).

Q: What about the MIC [10] of the same compound?
A: Its MIC is under 0.8 µg/mL.

Q: What about the MIC [11] of the same compound?
A: Its MIC is over 100 µg/mL.

Q: What about the MIC [12] of the same compound?
A: Its MIC is under 0.8 µg/mL.

Q: What about the MIC [13] of the same compound?
A: Its MIC is under 0.8 µg/mL.

Q: And the MIC [14]?
A: Its MIC is under 0.8 µg/mL.

Q: What about the MIC [15] of the same compound?
A: Its MIC is under 0.8 µg/mL.

Q: What about the MIC [16] of the same compound?
A: Its MIC is over 100 µg/mL.

Q: What about the MIC [17] of the same compound?
A: Its MIC is under 0.8 µg/mL.

Q: What about the MIC [18] of the same compound?
A: The MIC was under 0.8 µg/mL.

Q: What about the MIC [19] of the same compound?
A: Its MIC is under 0.8 µg/mL.

Q: Which results are given for O=C(c1ccc(Cl)cc1Cl)C(Br)(Cn1ccnc1)c1ccccc1 (stereo unspecified)?
A: MIC [1]: < 0.8 µg/mL; MIC [2]: < 0.8 µg/mL; MIC [3]: < 0.8 µg/mL; MIC [4]: < 0.8 µg/mL; MIC [5]: 1.5 µg/mL (≈ 3.54 µM); MIC [6]: > 100 µg/mL; MIC [7]: < 0.8 µg/mL; MIC [8]: < 0.8 µg/mL; MIC [9]: 12.5 µg/mL (≈ 29.5 µM); MIC [10]: < 0.8 µg/mL; MIC [11]: > 100 µg/mL; MIC [12]: < 0.8 µg/mL; MIC [13]: < 0.8 µg/mL; MIC [14]: < 0.8 µg/mL; MIC [15]: 1.5 µg/mL (≈ 3.54 µM); MIC [16]: > 100 µg/mL; MIC [17]: 1.5 µg/mL (≈ 3.54 µM); MIC [18]: < 0.8 µg/mL; MIC [19]: 1.5 µg/mL (≈ 3.54 µM)

Q: With O=C(c1ccc(Cl)cc1Cl)C(F)(Cn1ccnc1)c1ccccc1 (stereo unspecified) as the compound, how does the MIC [1] read?
A: The MIC was 3.1 µg/mL (≈ 8.53 µM).

Q: And the MIC [2]?
A: Its MIC is 25 µg/mL (≈ 68.8 µM).

Q: And the MIC [3]?
A: Its MIC is 6.2 µg/mL (≈ 17.1 µM).

Q: What about the MIC [4] of the same compound?
A: The MIC was 50 µg/mL (≈ 138 µM).

Q: What about the MIC [5] of the same compound?
A: Its MIC is 50 µg/mL (≈ 138 µM).

Q: And the MIC [6]?
A: Its MIC is over 100 µg/mL.

Q: What about the MIC [7] of the same compound?
A: The MIC was 25 µg/mL (≈ 68.8 µM).

Q: What about the MIC [8] of the same compound?
A: Its MIC is 50 µg/mL (≈ 138 µM).

Q: What about the MIC [9] of the same compound?
A: The MIC was over 100 µg/mL.

Q: What about the MIC [10] of the same compound?
A: The MIC was 3.1 µg/mL (≈ 8.53 µM).

Q: And the MIC [11]?
A: Its MIC is over 100 µg/mL.

Q: And the MIC [12]?
A: The MIC was 25 µg/mL (≈ 68.8 µM).

Q: And the MIC [13]?
A: Its MIC is 50 µg/mL (≈ 138 µM).

Q: And the MIC [14]?
A: Its MIC is 50 µg/mL (≈ 138 µM).

Q: And the MIC [15]?
A: Its MIC is 25 µg/mL (≈ 68.8 µM).

Q: And the MIC [16]?
A: The MIC was over 100 µg/mL.

Q: And the MIC [17]?
A: Its MIC is 25 µg/mL (≈ 68.8 µM).

Q: And the MIC [18]?
A: Its MIC is 50 µg/mL (≈ 138 µM).

Q: What about the MIC [19] of the same compound?
A: The MIC was 6.2 µg/mL (≈ 17.1 µM).

Q: Which MIC [3] does the source give for POLYMYXIN B here?
A: Its MIC is 1.5 µg/mL.

Q: And the MIC [5]?
A: Its MIC is 25 µg/mL.

Q: And the MIC [6]?
A: The MIC was 3.1 µg/mL.

Q: And the MIC [9]?
A: Its MIC is 1.5 µg/mL.

Q: And the MIC [11]?
A: Its MIC is under 0.8 µg/mL.

Q: What about the MIC [16] of the same compound?
A: Its MIC is under 0.8 µg/mL.
